Active and inactive are the calls of the source. The calls are words filed in the database; no cut-off is given here.
Key:
NCI-H1975 = assay: Antiproliferative activity against human NCI-H1975 cells assessed as reduction in cell viability after 72 hrs by MTS assay; assay type: functional, cell-based; details: NCI-H1975, 72 h
How it was run: (§1)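 Cells plated at 2000/well, cultured overnight, then exposed to a range of compound concentrations for 72 h. MTS reagent added for 1–4 h at 37 °C and absorbance read at 490 nm. Cultured in RPMI 1640 or DMEM with 10% heat-inactivated FBS under 5% CO2. Data are the mean of three determinations.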

[1] = Toxicity in Balb/c mouse xenografted with human KBtax cells assessed as serum AST level at 15 mg/kg, ip administered 3 times per week and measured after 21 days (reference value: 94.2 +/- 12.5 IU/L); assay type: organism-based; details: in vivo, 504 h
Tubulin (Sus scrofa) = Tubulin (Sus scrofa) (UniProt P02554+P02550); assay: Inhibition of porcine tubulin at 5 uM in presence of GTP measured every minute for 1 hr by microplate reader analysis; assay type: protein assay
Tubulin (Sus scrofa), sequence (P02550 whole entry, looked up): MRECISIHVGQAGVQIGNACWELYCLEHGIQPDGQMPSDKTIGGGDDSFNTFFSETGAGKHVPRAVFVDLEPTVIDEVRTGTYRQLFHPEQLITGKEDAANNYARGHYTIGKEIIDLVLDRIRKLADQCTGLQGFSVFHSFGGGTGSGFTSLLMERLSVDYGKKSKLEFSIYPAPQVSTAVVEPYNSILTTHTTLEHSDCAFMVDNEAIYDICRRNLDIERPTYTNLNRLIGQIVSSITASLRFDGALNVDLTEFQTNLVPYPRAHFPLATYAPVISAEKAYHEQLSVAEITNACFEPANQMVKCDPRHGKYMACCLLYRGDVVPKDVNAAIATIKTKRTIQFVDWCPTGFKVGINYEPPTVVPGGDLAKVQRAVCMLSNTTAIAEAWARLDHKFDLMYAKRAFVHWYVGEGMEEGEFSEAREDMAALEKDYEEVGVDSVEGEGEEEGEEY
Tubulin (Sus scrofa), sequence (P02554 whole entry, looked up): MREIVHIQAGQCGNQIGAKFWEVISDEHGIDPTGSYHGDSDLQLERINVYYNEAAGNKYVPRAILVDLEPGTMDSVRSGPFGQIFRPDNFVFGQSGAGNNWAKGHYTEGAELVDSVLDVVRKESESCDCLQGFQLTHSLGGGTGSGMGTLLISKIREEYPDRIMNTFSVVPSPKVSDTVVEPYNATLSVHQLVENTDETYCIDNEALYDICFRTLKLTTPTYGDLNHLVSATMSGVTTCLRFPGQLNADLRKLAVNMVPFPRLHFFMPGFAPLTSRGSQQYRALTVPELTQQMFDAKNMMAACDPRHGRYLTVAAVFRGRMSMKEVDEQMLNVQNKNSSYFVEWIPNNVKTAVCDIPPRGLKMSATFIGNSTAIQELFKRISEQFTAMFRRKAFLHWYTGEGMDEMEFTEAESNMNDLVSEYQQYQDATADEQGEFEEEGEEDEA

[2] = Toxicity in Balb/c mouse xenografted with human KBtax cells assessed as serum creatinine level at 15 mg/kg, ip administered 3 times per week and measured after 21 days (reference value: 0.22 +/- 0.02 mg/dl); assay type: organism-based; details: in vivo, 504 h
[3] = Antiproliferative activity against human CCRF-CEM/VBL cells assessed as reduction in cell viability after 72 hrs by MTS assay; assay type: functional, cell-based; how it was run: as §1
[4] = target: T1, Tubulin alpha (Homo sapiens) (UniProt P0DPH7+P68366+Q71U36+P68363+Q9BQE3+Q6PEY2+A6NHL2+Q9NY65); assay: Induction of microtubule depolymerization in human CL1-0 cells assessed as increase in alpha tubulin soluble form by immunoblot analysis; assay type: cell-based
How it was run: (§2)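 Lysate spun at 16,000 rpm for 15 min at room temperature. Soluble (monomer) and particulate (polymer) fractions immunoblotted for α-tubulin.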

[5] = Antiproliferative activity against human KBtax cells assessed as reduction in cell viability after 72 hrs by MTS assay; assay type: functional, cell-based; how it was run: as §1
[6] = Toxicity in Balb/c mouse xenografted with human KBtax cells assessed as serum BUN level at 15 mg/kg, ip administered 3 times per week and measured after 21 days (reference value: 17.8 +/-1.1 mg/dl); assay type: organism-based; details: in vivo, 504 h
[7] = Antitumour activity against human KBtax cells xenografted in Balb/c mouse assessed as reduction in tumour size at 15 mg/kg, ip administered 3 times per week and measured after 21 days (reference value: 1109 +/- 128.3 mm3); assay type: functional
CCRF-CEM = assay: Antiproliferative activity against human CCRF-CEM cells assessed as reduction in cell viability after 72 hrs by MTS assay; assay type: functional, cell-based; how it was run: as §1
[8] = target: T1, Tubulin alpha (Homo sapiens); assay: Induction of microtubule depolymerization in human NCI-H1975 cells assessed as increase in alpha tubulin soluble form by immunoblot analysis; assay type: cell-based; how it was run: as §2
[9] = Antiproliferative activity against human KB/VCR cells assessed as reduction in cell viability after 72 hrs by MTS assay; assay type: functional, cell-based; how it was run: as §1
[10] = Selectivity index, ratio of IC50 for human KB/VCR cells to IC50 for human KB cells; assay type: functional
[11] = Selectivity index, ratio of IC50 for human KBtax cells to IC50 for human KB cells; assay type: functional
KB = assay: Antiproliferative activity against human KB cells assessed as reduction in cell viability after 72 hrs by MTS assay; assay type: functional, cell-based; how it was run: as §1
[12] = Selectivity index, ratio of IC50 for human CCRF-CEM/VBL cells to IC50 for human CCRF-CEM cells; assay type: functional
Tubulin (Homo sapiens) [13] = target: T2, Tubulin (Homo sapiens) (UniProt P68371+Q9H4B7+P0DPH7+P68366+Q13509+Q71U36+P04350+Q3ZCM7+P07437+P68363+Q9BQE3+Q6PEY2+Q13885+Q9BVA1+Q9BUF5); assay: Binding affinity to tubulin (unknown origin) assessed as increase in Beta-col fragment production at 100 uM after 30 mins by coomassie brilliant blue staining based trypsin proteolysis assay; assay type: protein-complex assay
How it was run: (§3)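 Tubulin (1 mg/mL) preincubated with 100 µM compound for 30 min at 30 °C in 0.1 M MES, 1 mM MgCl2, 1 mM EGTA, pH 6.9. Trypsin added at 25 µg/mL (1:40 w/w) for 10 min on ice. Fragments resolved on 15% SDS-PAGE, stained with Coomassie and quantified by densitometry.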

[14] = Induction of apoptosis in human NHFB cells assessed as PARP cleavage at 40 nM after 24 to 72 hrs by immunoblotting analysis; assay type: cell-based; details: 0.04 µM
[15] = Induction of apoptosis in human NHFB cells assessed as cytochrome c release at 40 to 80 nM after 24 hrs by immunoblotting analysis; assay type: cell-based; details: 0.08 µM
[16] = Toxicity in Balb/c mouse xenografted with human NCI-H1975 cells assessed as serum AST level at 4 mg/kg, ip administered 3 times per week for 25 days (reference value: 122 +/- 14.5 IU/L); assay type: organism-based; details: in vivo, 600 h
[17] = Cell cycle arrest in human NHFB cells assessed as effect on cell population at sub-G1 phase at 40 to 80 nM after 24 hrs by propidium iodide-staining based flow cytometry; assay type: ADME; details: 0.08 µM
How it was run: (§4)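 Cells treated for 24 h, then trypsinized and fixed overnight in ice-cold 70% ethanol. Stained for 30 min with propidium iodide (10 µg/mL) plus RNase (20 µg/mL), and DNA content measured by flow cytometry. Mean ± SD.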

[18] = Induction of apoptosis in human NHFB cells assessed as cleaved caspase 3 expression at 40 nM after 24 to 72 hrs by immunoblotting analysis; assay type: cell-based; details: 0.04 µM
[19] = Toxicity in Balb/c mouse xenografted with human NCI-H1975 cells assessed as serum AST level at 8 mg/kg, ip administered 3 times per week for 25 days (reference value: 122 +/- 14.5 IU/L); assay type: organism-based; details: in vivo, 600 h
[20] = Toxicity in Balb/c mouse xenografted with human NCI-H1975 cells assessed as serum ALT level at 4 mg/kg, ip administered 3 times per week for 25 days (reference value: 36.6 +/- 5.9 IU/L); assay type: organism-based; details: in vivo, 600 h
[21] = Toxicity in Balb/c mouse xenografted with human NCI-H1975 cells assessed as serum creatinine level at 8 mg/kg, ip administered 3 times per week for 25 days (reference value: 0.14 +/- 0.02 mg/dl); assay type: organism-based; details: in vivo, 600 h
Tubulin = assay: Binding affinity to tubulin (unknown origin) assessed as dissociation constant by SPR analysis; assay type: protein-complex assay, Homo sapiens
How it was run: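 Biotin-tubulin (50 µg/mL) captured on a streptavidin chip to about 3,000 RU, with remaining sites blocked by biocytin and a free flow cell as reference. Compound injected at different concentrations in HBS-EP+ (pH 7.4) at 25 °C. KD obtained from steady-state fitting.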

[22] = Toxicity in Balb/c mouse xenografted with human NCI-H1975 cells assessed as serum BUN level at 4 mg/kg, ip administered 3 times per week for 25 days (reference value: 18.5 +/- 1.6 mg/dl); assay type: organism-based; details: in vivo, 600 h
[23] = Toxicity in Balb/c mouse xenografted with human NCI-H1975 cells assessed as serum creatinine level at 4 mg/kg, ip administered 3 times per week for 25 days (reference value: 0.14 +/- 0.02 mg/dl); assay type: organism-based; details: in vivo, 600 h
[24] = Toxicity in Balb/c mouse xenografted with human NCI-H1975 cells assessed as effect on body mass at 4 to 8 mg/kg, ip administered 3 times per week for 25 days; assay type: organism-based; details: in vivo, 600 h
How it was run: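 H1975 cells (2 × 10^6) injected subcutaneously into right flank of 6-week-old BALB/c nude mice; established tumors treated intraperitoneally with 4 or 8 mg/kg compound in DMSO, or DMSO, three times a week for 25 days (n = 6 per group). Body mass recorded before each injection.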

[25] = Toxicity in Balb/c mouse xenografted with human NCI-H1975 cells assessed as serum ALT level at 8 mg/kg, ip administered 3 times per week for 25 days (reference value: 36.6 +/- 5.9 IU/L); assay type: organism-based; details: in vivo, 600 h
[26] = Toxicity in Balb/c mouse xenografted with human NCI-H1975 cells assessed as serum BUN level at 8 mg/kg, ip administered 3 times per week for 25 days (reference value: 18.5 +/- 1.6 mg/dl); assay type: organism-based; details: in vivo, 600 h
[27] = Cell cycle arrest in human NHFB cells assessed as effect on cell population at G2/M phase at 40 to 80 nM after 24 hrs by propidium iodide-staining based flow cytometry; assay type: ADME; details: 0.08 µM; how it was run: as §4
Tubulin (Homo sapiens) [28] = target: T2, Tubulin (Homo sapiens); assay: Binding affinity to tubulin (unknown origin) assessed as reduction in Beta-colfragment production at 100 uM after 30 mins by coomassie brilliant blue staining based trypsin proteolysis assay; assay type: protein-complex assay; how it was run: as §3
Tubulin (Homo sapiens) [29] = target: T2, Tubulin (Homo sapiens); assay: Binding affinity to tubulin (unknown origin) assessed as reduction in alpha-N fragment production at 100 uM after 30 mins by coomassie brilliant blue staining based trypsin proteolysis assay; assay type: protein-complex assay; how it was run: as §3
Tubulin (Homo sapiens) [30] = target: T2, Tubulin (Homo sapiens); assay: Binding affinity to tubulin (unknown origin) assessed as reduction in alpha-C fragment production at 100 uM after 30 mins by coomassie brilliant blue staining based trypsin proteolysis assay; assay type: protein-complex assay; how it was run: as §3

## CCOC(=O)c1ccc2[nH]c(-c3ccc(OC)cc3)cc(=O)c2c1
NCI-H1975
  IC50: 2200 nM

## O=C(O)c1ccc2[nH]c(-c3ccccc3)cc(=O)c2c1
NCI-H1975
  IC50: > 5000 nM

## CCOC(=O)c1ccc2[nH]c(-c3cccc(OC)c3)cc(=O)c2c1
NCI-H1975
  IC50: 44 nM

## COC(=O)c1ccc2[nH]c(-c3ccccc3)cc(=O)c2c1
NCI-H1975
  IC50: 207 nM

## CCOC(=O)c1ccc2[nH]c(-c3ccc(F)cc3)cc(=O)c2c1
NCI-H1975
  IC50: 2100 nM

## CCOC(=O)c1ccc2[nH]c(-c3ccc(O)cc3)cc(=O)c2c1
NCI-H1975
  IC50: 475 nM

## CC(=O)O[C@H]1C(=O)[C@@]2(C)[C@H]([C@H](OC(=O)c3ccccc3)[C@]3(O)C[C@H](OC(=O)[C@H](O)[C@@H](NC(=O)c4ccccc4)c4ccccc4)C(C)=C1C3(C)C)[C@]1(OC(C)=O)CO[C@@H]1C[C@@H]2O [PACLITAXEL]
[1]
  Activity: 102.8 IU/L
Tubulin (Sus scrofa)
  tubulin inhibition call (active/not active): inactive
[2]
  Activity: 0.16 mg/dL
[3]
  IC50: 857 nM
[4]
  Activity: inactive
[5]
  IC50: 101 nM
[6]
  Activity: 19 mg/dL
[7]
  Activity: 868.7 mm3
CCRF-CEM
  IC50: 4 nM
[8]
  Activity: inactive
[9]
  IC50: 708 nM

## CCOC(=O)c1ccc2[nH]c(-c3ccc(Br)cc3)cc(=O)c2c1
NCI-H1975
  IC50: 4500 nM

## C/C(=C\c1csc(C)n1)[C@@H]1C[C@@H]2O[C@]2(C)CCC[C@H](C)[C@H](O)[C@@H](C)C(=O)C(C)(C)[C@@H](O)CC(=O)N1 [IXABEPILONE]
[10]
  Ratio IC50: 24
[11]
  Ratio IC50: 4.3
KB
  IC50: 8 nM
[3]
  IC50: 150 nM
[12]
  Ratio IC50: 50
[5]
  IC50: 35 nM
CCRF-CEM
  IC50: 3 nM
[9]
  IC50: 193 nM

## COC(=O)Nc1nc2cc(C(=O)c3cccs3)ccc2[nH]1
Tubulin (Homo sapiens) [13]
  Activity: Active
Tubulin (Sus scrofa)
  tubulin inhibition call (active/not active): Active
[4]
  Activity: Active
[8]
  Activity: Active

## CCNC(=O)c1ccc2[nH]c(-c3ccccc3)cc(=O)c2c1
NCI-H1975
  IC50: 3700 nM

## CCOC(=O)c1ccc2[nH]c(-c3ccccc3)cc(=O)c2c1
[14]
  Activity: Non-Toxic
[15]
  Activity: Non-Toxic
[16]
  Activity: 138.7 IU/L
[17]
  Activity: Non-Toxic
[18]
  Activity: Non-Toxic
[19]
  Activity: 170.8 IU/L
[20]
  Activity: 40.8 IU/L
[21]
  Activity: 0.17 mg/dL
Tubulin
  Kd: 13800 nM
[22]
  Activity: 23.2 mg/dL
[23]
  Activity: 0.26 mg/dL
[24]
  Activity: Non-Toxic
[25]
  Activity: 54.2 IU/L
[26]
  Activity: 20.9 mg/dL
[27]
  Activity: Non-Toxic

## CCOC(=O)c1ccc2[nH]c(-c3cccc(O)c3)cc(=O)c2c1
NCI-H1975
  IC50: 1950 nM

## CCOCc1ccc2[nH]c(-c3ccccc3)cc(=O)c2c1
NCI-H1975
  IC50: 810 nM

## CC[C@]1(O)C[C@H]2CN(CCc3c([nH]c4ccccc34)[C@@](C(=O)OC)(c3cc4c(cc3OC)N(C=O)[C@H]3[C@@](O)(C(=O)OC)[C@H](OC(C)=O)[C@]5(CC)C=CCN6CC[C@]43[C@@H]65)C2)C1 [VINCRISTINE]
Tubulin (Homo sapiens) [28]
  Activity: Active
[10]
  Ratio IC50: 163
[11]
  Ratio IC50: 9.8
KB
  IC50: 5 nM
Tubulin (Homo sapiens) [29]
  Activity: Active
Tubulin (Sus scrofa)
  tubulin inhibition call (active/not active): Active
[3]
  IC50: 1320 nM
[12]
  Ratio IC50: 440
[5]
  IC50: 49 nM
CCRF-CEM
  IC50: 3 nM
Tubulin (Homo sapiens) [30]
  Activity: Active
[9]
  IC50: 817 nM

## CCOC(=O)c1ccc2[nH]c(-c3cccc(C(F)(F)F)c3)cc(=O)c2c1
NCI-H1975
  IC50: 780 nM

## CC(C)OC(=O)c1ccc2[nH]c(-c3ccccc3)cc(=O)c2c1
NCI-H1975
  IC50: 48 nM

— ChEMBL document CHEMBL4359883, “4(1H)-quinolone derivatives overcome acquired resistance to anti-microtubule agents by targeting the colchicine site of β-tubulin” (Eur J Med Chem, 2019)
